This is an account of results in ChEMBL document CHEMBL5236607, “Membrane-Active Cyclic Amphiphilic Peptides: Broad-Spectrum Antibacterial Activity Alone and in Combination with Antibiotics” (J Med Chem, 2022).

Test [1] deals with Klebsiella pneumoniae. Kind of test: Antibacterial activity against Klebsiella pneumoniae ATCC 700603 after 24 hrs by microbroth dilution method. The format is functional. (In general: In broth dilution the organism is exposed to a series of concentrations in liquid medium.)
The test system of test [2] is Klebsiella pneumoniae. The test is described as follows: Antibacterial activity against multidrug resistant Klebsiella pneumoniae 1188718 after 24 hrs by microbroth dilution method. The test is classed as functional.
For test [3], the system named is Klebsiella pneumoniae. The test is described as follows: Antibacterial activity against carbapenem resistant Klebsiella pneumoniae ATCC BAA 1705 after 24 hrs by microbroth dilution method. The format is functional.
Test [4] concerns Staphylococcus aureus. Kind of test: Synergistic antibacterial activity against methicillin resistant Staphylococcus aureus ATCC BAA-1556 incubated for 24 hrs in presence of levofloxacin by checkerboard assay. The test is classed as functional. The method, boiled down: (§1)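 Checkerboard assay. Inoculum from an LB overnight culture at 0.5 McFarland, diluted 1/150 in MH media. […] Incubated 37 °C for 24 h. FICI = MIC combination/MIC alone summed over both agents. Triplicate.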

Test [5] relates to Pseudomonas aeruginosa. Kind of test: Synergistic antibacterial activity against Pseudomonas aeruginosa ATCC […] incubated for 24 hrs in presence of polymyxin B by checkerboard assay. The format is functional. The method, boiled down:
as §1

Test [6] concerns Staphylococcus aureus. Kind of test: Synergistic antibacterial activity against methicillin resistant Staphylococcus aureus ATCC BAA-1556 assessed as fractional inhibitory concentration index incubated for 24 hrs in presence of tobramycin by checkerboard assay. The test is classed as functional. The method, boiled down: as §1
Test [7] relates to Escherichia coli. Kind of test: Synergistic antibacterial activity against Escherichia coli ATCC 25922 assessed as fractional inhibitory concentration index incubated for 24 hrs in presence of tobramycin by checkerboard assay. The test is classed as functional. The method, boiled down:
(§2)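 Checkerboard assay in MH broth. Inoculum from an LB overnight culture set to 0.5 McFarland and diluted 1/150. […] Each agent was also titrated alone. Incubation 24 h at 37 °C. FIC = combination MIC/individual MIC; FICI = sum of the FICs. Triplicate.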

In test [8] the test system is Staphylococcus aureus. Kind of test: Synergistic antibacterial activity against methicillin resistant Staphylococcus aureus ATCC BAA-1556 fractional inhibitory concentration index incubated for 24 hrs in presence of levofloxacin by checkerboard assay. The format is functional. The method, boiled down:
as §1

Test [9] deals with Pseudomonas aeruginosa. The test is described as follows: Synergistic antibacterial activity against Pseudomonas aeruginosa ATCC […] fractional inhibitory concentration index incubated for 24 hrs in presence of polymyxin B by checkerboard assay. The format is functional.
Test [10] concerns Klebsiella pneumoniae. Kind of test: Synergistic antibacterial activity against Klebsiella pneumoniae ATCC BAA-1705 fractional inhibitory concentration index incubated for 24 hrs in presence of meropenem by checkerboard assay. The format is functional. The method, boiled down:
as §2

Test [11] concerns Pseudomonas aeruginosa. The test is described as follows: Synergistic antibacterial activity against Pseudomonas aeruginosa ATCC […] assessed as fractional inhibitory concentration incubated for 24 hrs in presence of tobramycin by checkerboard assay. The format is functional.
Test [12] deals with Escherichia coli. The test is described as follows: Synergistic antibacterial activity against Escherichia coli ATCC 25922 assessed as fractional inhibitory concentration incubated for 24 hrs in presence of tobramycin by checkerboard assay. The format is functional. The method, boiled down: as §2
Test [13] relates to Staphylococcus aureus. Kind of test: Synergistic antibacterial activity against methicillin resistant Staphylococcus aureus ATCC BAA-1556 fractional inhibitory concentration incubated for 24 hrs in presence of levofloxacin by checkerboard assay. The test is classed as functional. The method, boiled down:
as §1

Test [14] deals with Pseudomonas aeruginosa. The test is described as follows: Synergistic antibacterial activity against Pseudomonas aeruginosa ATCC […] fractional inhibitory concentration incubated for 24 hrs in presence of polymyxin B by checkerboard assay. The format is functional.
Test [15] relates to Klebsiella pneumoniae. Kind of test: Synergistic antibacterial activity against Klebsiella pneumoniae ATCC BAA-1705 fractional inhibitory concentration incubated for 24 hrs in presence of meropenem by checkerboard assay. The test is classed as functional. The method, boiled down: as §2
In test [16] the test system is Staphylococcus aureus. Kind of test: Bactericidal activity against methicillin resistant Staphylococcus aureus assessed as reduction in bacterial cells at MIC after […] by time kill assay. The test is classed as functional. On the set-up: scale not given: the % may be the effect or the level left.
For test [17], the system named is Staphylococcus aureus. The test is described as follows: Bactericidal activity against methicillin resistant Staphylococcus aureus assessed as reduction in bacterial cells at 4 times MIC after 2 hrs by time kill assay. The test is classed as functional. On the set-up: scale not given: the % may be the effect or the level left. The method, boiled down:
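Time-kill in Müller–Hinton media. […] Aliquots taken at 0–24 h, serially diluted and plated on MH agar. CFU counted after 24 h at 37 °C. Two independent experiments in triplicate.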

Test [18] can be described thus: Membrano-lytic effect in bacterial inner membrane mimic DOPC/DOPG (7:3) large unilamellar vesicles assessed as calcein leakage at 50 ug/ml measured after 90 mins by multimode microplate reader assay. The test is classed as cell membranes. The settings on record: dose 50.0 µg/ml. The method, boiled down: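 Calcein (70 mM) loaded into extruded 100 nm LUVs: DOPC:DOPG 7:3 (w/w) as the bacterial mimic, DOPC/cholesterol 10:1 (w/w) as the mammalian mimic. Free dye removed by gel filtration. Liposomes at 40 μM final lipid in PBS mixed 1:1 with peptide (5–50 μg/mL). Fluorescence (ex 490/em 520 nm) read every 10 min for 100 min; Triton X-100 defines 100% release. Triplicate.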

Test [19] deals with Cell membrane. Kind of test: Membrano-lytic activity against methicillin resistant Staphylococcus aureus assessed as change in morphology at 4 times MIC after 1 hr by SEM analysis. The format is subcellular.
Test [20] concerns Cell membrane. Kind of test: Membrano-lytic activity against Escherichia coli assessed as change in morphology at 4 times MIC after 1 hr by SEM analysis. The test is classed as subcellular. The method, boiled down:
(§3)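 E. coli ATCC BAA-2452 from overnight culture, suspended at 10^7 CFU/mL in 10 mM PBS pH 7.4. […] Fixed in 4% glutaraldehyde in cacodylate buffer pH 7.4 for 3 h at 4 °C, ethanol-dehydrated, HMDS-dried, Au/Pd-coated, then imaged by FE-SEM.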

Test [21] has as its system Cell membrane. The test is described as follows: Membrano-lytic activity against methicillin resistant Staphylococcus aureus assessed as loss of membrane fluidity at 4 times MIC after 1 hr by SEM analysis. The test is classed as subcellular.
The test system of test [22] is Cell membrane. The test is described as follows: Membrano-lytic activity against Escherichia coli assessed as loss of membrane fluidity at 4 times MIC after 1 hr by SEM analysis. The test is classed as subcellular. The method, boiled down:
as §3

Test [23] relates to Cell membrane. Kind of test: Membrano-lytic activity against Escherichia coli assessed as membrane atrophy at 4 times MIC after 1 hr by SEM analysis. The format is subcellular. The method, boiled down:
as §3

Test [24] has as its system Staphylococcus aureus. Kind of test: Induction of resistance development in Staphylococcus aureus ATCC 29213 assessed as increase in MIC by microtiter plate reader assay. The test is classed as functional, organism-based. The method, boiled down: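 Serial passage resistance assay with 2-fold microdilution MICs in 96-well plates. Each passage takes the well with the highest concentration still permitting growth, adjusts it to 0.5 McFarland, and dilutes it to a final 5 × 10^5 CFU/mL for the next passage. Eighteen passages; MIC recorded at each. Triplicate.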

For test [25], the system named is Escherichia coli. The test is described as follows: Induction of resistance development in Escherichia coli ATCC 25922 assessed as increase in MIC by microtiter plate reader assay. The test is classed as functional, organism-based.
For test [26], the system named is Escherichia coli. Kind of test: Synergistic antibacterial activity against Escherichia coli ATCC 25922 incubated for 24 hrs in presence of meropenem by checkerboard assay. The test is classed as functional. The method, boiled down:
as §2

Test [27] deals with Escherichia coli. The test is described as follows: Synergistic antibacterial activity against Escherichia coli ATCC 25922 fractional inhibitory concentration index incubated for 24 hrs in presence of metronidazole by checkerboard assay. The format is functional. The method, boiled down:
as §2

Test [28] deals with Escherichia coli. The test is described as follows: Synergistic antibacterial activity against Escherichia coli ATCC 25922 fractional inhibitory concentration index incubated for 24 hrs in presence of meropenem by checkerboard assay. The test is classed as functional. The method, boiled down: as §1
In test [29] the test system is Escherichia coli. The test is described as follows: Synergistic antibacterial activity against Escherichia coli ATCC 25922 fractional inhibitory concentration incubated for 24 hrs in presence of Ciprofloxacin by checkerboard assay. The format is functional. The method, boiled down:
as §2

Test [30] concerns Staphylococcus aureus. Kind of test: Synergistic antibacterial activity against methicillin resistant Staphylococcus aureus ATCC BAA-1556 fractional inhibitory concentration incubated for 24 hrs in presence of polymyxin B by checkerboard assay. The test is classed as functional. The method, boiled down: as §1
For test [31], the system named is Escherichia coli. Kind of test: Synergistic antibacterial activity against Escherichia coli ATCC 25922 fractional inhibitory concentration incubated for 24 hrs in presence of metronidazole by checkerboard assay. The format is functional. The method, boiled down: as §2
For test [32], the system named is Escherichia coli. The test is described as follows: Synergistic antibacterial activity against Escherichia coli ATCC 25922 fractional inhibitory concentration incubated for 24 hrs in presence of meropenem by checkerboard assay. The format is functional. The method, boiled down:
as §1

One may read the MIC as the lowest concentration that inhibits growth of the organism.

The source made the active and inactive calls. No cut-off for these calls is given here. Peptide text beside a SMILES is read from it.

`N=C(N)NCCC[C@@H]1NC(=O)[C@H](CCCNC(=N)N)NC(=O)[C@H](CCCNC(=N)N)NC(=O)[C@H](Cc2c[nH]c3ccccc23)NC(=O)[C@H](Cc2c[nH]c3ccccc23)NC(=O)[C@H](Cc2c[nH]c3ccccc23)NC(=O)[C@H](Cc2c[nH]c3ccccc23)NC(=O)[C@H](CCCNC(=N)N)NC(=O)[C@H](CCCNC(=N)N)NC1=O`: the MIC with Klebsiella pneumoniae [1] is more than 64 mg/L; with Klebsiella pneumoniae [2], more than 64 mg/L; against Klebsiella pneumoniae [3] it was more than 64 mg/L; in the test with Staphylococcus aureus [4], 1 mg/L; in the test on Pseudomonas aeruginosa [5] it was 0.125 mg/L. The “fractional inhibitory concentration index (FICI)” value in the test on Staphylococcus aureus [6] came out at 0.5; in the test with Escherichia coli [7], 0.5; in the test on Staphylococcus aureus [8], 0.5; in the test on Pseudomonas aeruginosa [9], 0.375; with Klebsiella pneumoniae [10], 0.5. For the same compound, the FIC with Pseudomonas aeruginosa [11] was determined as 0.25; with Escherichia coli [12] it was 0.25; with Staphylococcus aureus [13], 0.25; with Pseudomonas aeruginosa [14] it was 0.125; with Klebsiella pneumoniae [15], 0.25. The Activity (in the test on Staphylococcus aureus [16]; with Staphylococcus aureus [17]; in [18]) was 100% throughout. Moreover, the outcome in the test on Cell membrane [19], with Cell membrane [20], in the test with Cell membrane [21], in the test on Cell membrane [22] and with Cell membrane [23] was Active. Further, the result with Staphylococcus aureus [24] and with Escherichia coli [25] was inactive.
Regarding `N=C(N)NCCC[C@@H]1NC(=O)[C@H](CCCNC(=N)N)NC(=O)[C@H](CCCNC(=N)N)NC(=O)[C@H](CCCNC(=N)N)NC(=O)[C@H](Cc2c[nH]c3ccccc23)NC(=O)[C@H](Cc2c[nH]c3ccccc23)NC(=O)[C@H](Cc2c[nH]c3ccccc23)NC(=O)[C@H](Cc2c[nH]c3ccccc23)NC(=O)[C@H](CCCNC(=N)N)NC(=O)[C@H](CCCNC(=N)N)NC1=O` (cyclo(RRRRRRWWWW)), in the test on Escherichia coli [26], the MIC came to 0.125 mg/L. The “fractional inhibitory concentration index (FICI)” value with Escherichia coli [27] is given as 0.625; in the test with Escherichia coli [28] it was 0.375. Besides, the FIC stood at 0.125 with Escherichia coli [29], 0.063 with Staphylococcus aureus [30], 0.125 with Escherichia coli [31] and 0.125 with Escherichia coli [32].
